# NR2E3 ag-1: human photoreceptor-specific nuclear receptor agonism. CHO-S Gal4-NCOR/VP16-NR2E3 two-hybrid, luciferase. inhibition of corepressor binding, % at 3.98 µM. 360,000 compounds, 0.35% hits;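 active = inhibition above the mean of all tested compounds plus 3 SD, cut at about 70% in these data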;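 also: 0% = DMSO with NR2E3 transfected cells and 100% = cells lacking NR2E3 construct; higher means lower luciferase signal from less NR2E3 corepressor binding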
# Target sequence (Q9Y5X4 whole entry, looked up, the tested form may be a part): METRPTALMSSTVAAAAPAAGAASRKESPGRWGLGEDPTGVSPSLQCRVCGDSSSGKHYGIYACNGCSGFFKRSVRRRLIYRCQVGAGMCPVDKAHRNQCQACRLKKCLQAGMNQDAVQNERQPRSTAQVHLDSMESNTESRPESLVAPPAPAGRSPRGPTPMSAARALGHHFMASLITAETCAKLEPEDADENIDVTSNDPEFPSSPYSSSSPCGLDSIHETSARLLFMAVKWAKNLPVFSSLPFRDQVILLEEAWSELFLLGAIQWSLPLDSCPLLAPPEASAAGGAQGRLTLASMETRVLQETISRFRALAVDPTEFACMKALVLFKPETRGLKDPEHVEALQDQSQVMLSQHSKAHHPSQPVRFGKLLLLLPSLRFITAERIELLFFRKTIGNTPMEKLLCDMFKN
# NR2E3 ag-2: NR2E3 (human) agonism; 320,000 compounds, 0.12% hits; Q9Y5X4; GST-NR2E3/biotin-RetCOR TR-FRET, 1536-well; inhibition of corepressor binding, % at 4.78 µM;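 active = percent inhibition above the cutoff of mean plus 3 SD of all tested compounds, set per screening campaign, cut at about 20% in these data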;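 also: 0% = DMSO wells and 100% = biotin wells as full block of FRET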
#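 Material – GST-tagged NR2E3 plus biotinylated RetCOR corepressor · Quantity – NR2E3 fusion 1.35 nM · Times – 5 h incubation at 4 °C · Medium – pH 7.5 Tris-based buffer · Technique – TR-FRET, Eu(K)-anti-GST donor, streptavidin-D2 acceptor, ex 340, em 617/671 nm · Benchmarks – high control biotin, low control 0.6% DMSO · Format – 1536-well plates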
# GASC-1 inh: human JMJD2C demethylase inhibition; 330,000 compounds, 0.069% hits; AID 2099; Q9H3R0; GST-JMJD2C(1-420) H3K9me3 demethylation, DELFIA europium; inhibition, % at 2.35 µM;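 active = more than half of a compound's replicate wells show inhibition beyond 50%, single wells judged on their own value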;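 also: signal counts dimethyl H3K9 product captured on neutravidin plate; 0% = median of DMSO wells and 100% = 0.3 times that DMSO median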
# SMARCA2 act: increases SMARCA2 function in MMTV reporter cells; MG213 cells, MMTV-luciferase reporter, dexamethasone, overnight; activation, % at 9.1 µM; 370,000 compounds, 1% hits; in the data active = activation above about 7.8%;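 also: 0% = vehicle wells and 100% = reference activator wells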
# DAX1 inh-1: DAX1 (NR0B1) inhibition, primary screen. HEK293T StAR-luciferase reporter, SF-1/DAX-1 repression relief. 370,000 compounds, 1.1% hits. inhibition, % at 6.8 µM;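 active = inhibition above the mean over all tested compounds plus 3 SD, cut at about 3.6% in these data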;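 also: 0% = DAX-1 cells with DMSO and 100% = cells lacking DAX-1 with DMSO; higher inhibition means more luminescence from relief of DAX-1 repression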
# DAX1 inh-2: inhibitors of human orphan nuclear receptor DAX1 (NR0B1) | 340,000 compounds, 0.99% hits | HEK293 Gal4-DAX1 luciferase reporter, luminescence | AID 504766 | inhibition, % at 6.75 µM | P51843;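 active = inhibition above the mean over all tested compounds plus 3 SD, cut at about 4.2% in these data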;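 also: 0% = DAX1-transfected cells with DMSO and 100% = empty-vector control cells with DMSO; inhibition shows as a rise in luminescence from relieved DAX1 repression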
# Target sequence (P51843 207-470 limits assumed): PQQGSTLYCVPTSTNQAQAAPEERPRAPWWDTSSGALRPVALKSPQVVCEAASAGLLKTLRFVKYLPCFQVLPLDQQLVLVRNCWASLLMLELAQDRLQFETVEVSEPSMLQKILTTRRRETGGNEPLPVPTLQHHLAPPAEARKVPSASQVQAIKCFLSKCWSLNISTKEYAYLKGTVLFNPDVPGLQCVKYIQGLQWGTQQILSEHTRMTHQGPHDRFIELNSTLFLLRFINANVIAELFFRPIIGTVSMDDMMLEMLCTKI
# NR2E3 ag confirm: NR2E3 agonism confirmed in two-hybrid assay | shares compounds with NR2E3 ag-1 | CHO-S mammalian two-hybrid NR2E3-NCOR, luciferase luminescence | inhibition, % at 3.98 µM | 2,300 compounds, 51% hits | AID 624378;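 active = average inhibition above a cutoff equal to the mean inhibition of all tested compounds plus one SD, cut at about 70% in these data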;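 also: 0% = DMSO in NR2E3 cells and 100% = DMSO in cells lacking NR2E3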
# VP16 counter: counter-screen for NR2E3 agonists: GAL4-VP16 reporter inhibitors; shares compounds with NR2E3 ag-1; CHO-S GAL4-VP16 luciferase reporter, luminescence; inhibition, % at 3.98 µM; 2,300 compounds, 29% hits; AID 624379;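 active = mean inhibition above a cutoff equal to the average over all tested compounds plus one standard deviation, cut at about 70% in these data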;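 also: luciferase from a UAS reporter driven by GAL4-VP16 transactivation; 0% = DMSO with VP16-transfected cells and 100% = DMSO with cells lacking VP16; higher means less reporter light so more repression of VP16 activity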
# Starred values were filed as active, the others as inactive; ? = inconclusive; nt = no result given. Rows were chosen to be rich in hits. Some 3.2% of all compounds tested hit in one or more screens of this group.
SMILES,NR2E3 ag-1,NR2E3 ag-2,GASC-1 inh,SMARCA2 act,DAX1 inh-1,DAX1 inh-2,NR2E3 ag confirm,VP16 counter
CC1Cc2ccccc2N1C(=S)NC(=O)c1ccc(Cl)cc1Cl (stereo not given),78.2*,2.1,4.9,-4.8,0.5,0.7,28.3,26.1
CCCc1ccc(-c2ccc(/C=C/C(=O)O)cc2)nc1,75.1*,-1.2,6.4,-6.5,-3.9,-5.6,85.2*,61.1
O=C(CS(=O)(=O)c1cn(Cc2ccc(Cl)cc2)c2ccccc12)N1CCCC1,-24.1,0.6,0.1,-2.4,-1.6,0.4,nt,nt
Cn1nccc1C(=O)NC1CCCc2c1cnn2-c1ccc(C(C)(C)C)cc1 (stereo not given),106.0*,-0.4,3.0,-3.2,-9.7,-2.2,95.1*,83.6*
Clc1ccc(CN2CCN(N=Cc3cccc(OCc4ccccc4)c3)CC2)cc1,nt,nt,nt,1.5,-1.8,nt,nt,nt
CCCCCCSc1cccc(-c2nc3ccc(C)cn3c2NC2CCCCC2)c1,-25.8,-0.5,2.9,-0.7,-0.2,0.3,nt,nt
O=C(CSc1nnnn1C1CC2CCC1C2)Nc1ccnc2ccccc12 (stereo not given),97.9*,1.3,nt,-3.4,-3.5,-3.9,94.0*,92.9*
COc1ccc(-c2nnc(SCC(=O)Nc3cc(C)on3)n2N)cc1OC,-3.5,3.1,-8.9,3.6,-0.5,-0.5,nt,nt
CN(C)S(=O)(=O)c1ccc(Cl)c(C(=O)Nc2ccccc2[N+](=O)[O-])c1,-5.6,1.4,6.6,-3.1,-1.0,0.1,nt,nt
CS(=O)(=O)c1ccccc1C(=O)N1CCN(S(=O)(=O)c2ccc(C3CCCCC3)cc2)CC1,49.3,nt,nt,-2.2,2.1,-1.8,33.3,37.5
CCCCCCCCCn1c2c(c(=N)c3c1CCC3)CCCC2,95.2*,nt,-2.7,nt,nt,nt,98.5*,96.1*
CC(=O)N1c2ccc(S(=O)(=O)N3CCC(C(=O)Nc4cccc(C)n4)CC3)cc2CC1C (stereo not given),49.7,-3.8,1.9,-5.5,-9.6,-1.4,17.9,5.5
O=c1cc(CSc2ccc(Cl)cc2)nc(-c2ccccc2)[nH]1,-3.4,-2.8,-0.5,-5.5,-0.6,nt,nt,nt
O=C1C(C=NCCCn2ccnc2)=C(O)c2ccccc21,2.6,3.4,-16.9,-3.1,0.0,0.6,nt,nt
Nc1c(C(=O)O)sc2nc3c(cc12)CCCC3,-35.6,1.1,-1.3,-3.4,0.2,nt,nt,nt
COc1cc(C2C(C(=O)c3cccs3)=C(O)C(=O)N2CCN2CCOCC2)cc(OC)c1OC (stereo not given),-20.0,3.0,-4.2,-0.6,1.1,3.0,nt,nt
COc1cccc(C=Nc2ccc3c(c2)OCCO3)c1O,74.0*,0.6,60.5,nt,nt,-2.0,-17.6,-24.3
COc1cc(NC(=O)CSc2nccc(C)n2)c(C(=O)O)cc1OC,-8.0,-3.4,-3.2,-3.0,-0.3,1.1,nt,nt
CNC(=S)N/N=C/c1cc(Br)cc(Br)c1O,89.0*,4.5,12.0,-4.3,-0.7,-1.6,-16.1,-24.4
COC(=O)[C@]12C[C@H](CC(=O)N3CCN(C(=O)c4ccco4)CC3)C(=O)N(Cc3cccc4ccccc34)C1=C[C@H](C(C)(C)C)O[C@@H]2C,nt,nt,nt,-1.3,-0.5,nt,nt,nt
COC(=O)[C@H](C(C)C)N1CCc2nnn(CC3CCCCC3)c2-c2cc(F)ccc2S1(=O)=O,nt,nt,nt,1.8,-1.2,nt,nt,nt
Cc1ccc(-c2cc(-c3nnc(SCc4cccc5ccccc45)n3N)[nH]n2)cc1,nt,nt,nt,-5.9,-1.4,nt,nt,nt
Clc1ccc(-n2ncc3c(N4CCCCCC4)ncnc32)cc1,86.5*,10.2,13.0,-6.4,-6.1,-1.3,83.2*,47.6
CC(C)(C)c1ccc(-n2ncc3c2CCCC3NC(=O)c2cnccn2)cc1 (stereo not given),88.8*,0.4,1.0,1.8,-3.1,-2.2,58.8,47.5
O=C(C1=C(c2ccccc2)C(=O)c2ccccc2C1=O)c1ccccc1,77.5*,nt,-4.3,-11.5,-4.3,-5.7,98.6*,92.7*
SMILES,NR2E3 ag-1,NR2E3 ag-2,GASC-1 inh,SMARCA2 act,DAX1 inh-1,DAX1 inh-2,NR2E3 ag confirm,VP16 counter
COC(=O)[C@]12C[C@H](CC(=O)N3CCCC3)C(=O)N(CCC3=CCCCC3)C1=C[C@H](C1CCCC1)O[C@@H]2C,nt,nt,nt,1.4,-1.1,nt,nt,nt
CC(C)CN1C(=O)[C@]2(CC(=O)N(C)C2c2ccccc2)c2cc(-n3cc(CCCC#N)nn3)ccc21 (stereo not given in full),nt,nt,nt,-4.1,0.1,nt,nt,nt
CCN(c1ccccc1)S(=O)(=O)c1ccc(C(=O)NC2CCN(Cc3ccccc3)CC2)cc1,57.4,nt,-9.2,nt,nt,-3.9,80.3*,60.7
O=[N+]([O-])c1ccc(O)c2ncccc12,102.8*,-3.1,?,-8.9,-3.5,-2.3,81.3*,40.7
CCN1/C(=C/c2ccc3cc(C)ccc3[n+]2CC)Sc2cc(C)ccc21,89.5*,nt,nt,-11.9,-3.5,-7.6,99.8*,84.5*
Cc1cc(Cl)nc(-c2ccccc2O)n1,6.3,-1.6,10.9,0.4,0.0,-0.2,nt,nt
Cc1ccc(S(=O)(=O)N(C)[C@H]2C[C@H]3c4cc(N5CCOCC5)ccc4CCN3C[C@H]2[C@H](C)O)cc1,nt,nt,nt,6.8,-0.2,nt,nt,nt
O=c1cc(-c2ccccc2Cl)oc2c([N+](=O)[O-])c(O)cc(O)c12,98.0*,6.0,4.0,1.9,-0.5,0.1,98.7*,90.7*
FC(F)(F)c1cccc(Cn2ccc3ccc(-c4ccc5ccn(Cc6cccc(C(F)(F)F)c6)c5c4)cc32)c1,nt,nt,nt,-0.6,-0.7,nt,nt,nt
O=C(CSc1ccc(Cl)cc1)Nc1ccc(N2CCN(c3ccccc3)CC2)c(F)c1,-10.8,4.1,-7.9,1.1,0.3,-0.2,nt,nt
CN(CCOc1ccc(Cl)cc1)C(=O)c1cccc(S(=O)(=O)N2CCN(c3ccc(F)cc3)CC2)c1,95.8*,nt,nt,nt,nt,-5.0,94.3*,81.8*
O=C1C[C@@H](O)[C@H](O)c2cccc(O)c21,nt,nt,nt,1.9,-0.9,nt,nt,nt
CN(Cc1cccc(Cl)c1Cl)C(=O)c1cccc(S(=O)(=O)N2CCN(Cc3ccccc3)CC2)c1,56.4,-0.8,3.2,-3.6,-6.4,-0.2,85.7*,58.8
COc1ccc(Oc2c(Br)cnn(Cc3cccc4ccccc34)c2=O)cc1,nt,nt,nt,0.0,1.0,nt,nt,nt
CCNc1nc2c(c(=O)n(C)c(=O)n2C)n1Cc1ccc(Cl)cc1,57.0,-0.4,-28.9,-4.8,-4.4,-2.6,78.5*,55.9

# High-throughput results deposited in PubChem by several laboratories.
